species on record: Rattus norvegicus; experiment: Agonist activity at alpha1L-adrenoceptor in Wistar rat isolated bladder neck assessed as induction of muscle contraction; conditions: not given
In short: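 Male Wistar rats anaesthetised with sodium pentobarbital (50 mg/kg) and killed. Bladder neck was isolated and cleaned in modified Krebs-Henseleit solution gassed with 95% O2/5% CO2. Strips were mounted in organ baths of the same solution at 37°C. Contraction was recorded across increasing doses, with noradrenaline as reference agonist.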

In the case of `CC(C)c1cc(Cl)cc2c1NCCC2C1=NCCN1` (stereo not given), the Activity is reported as “Dose-dependent effect”.

tested on: not listed separately; experiment: (§1) Agonist activity at human alpha1L-adrenoceptor expressed in CHO cells co-expressing CRELD1alpha assessed as induction of calcium mobilization after 60 mins by fluorometric imaging plate reader assay; type: cell-based; conditions: 1 h
In short: (§2)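 CHO cells (α1L-dominant) expressing human α1A-AR plus human CRELD1α were plated and grown overnight at 37°C under CO2. Cells were loaded with Calcium 5 indicator dye for 60 min at 37°C, then calcium influx was read by FLIPR. Activity is expressed as EC50 relative to the noradrenaline EC50.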

`NC[C@H](O)c1ccc(O)c(O)c1` gave an EC50 of 1020 nM.

tested on: CHO; experiment: as §1; type: cell-based; conditions: not given; in short: as §2

Point of comparison: `Cc1ccc(Cl)cc1CC1=NCCN1`, Activity 0%. Against it:
- Cc1c(CC2=NCCN2)cccc1C(C)C — higher, 36%

tested on: CHO; experiment: Agonist activity at human alpha1L-adrenoceptor expressed in CHO cells co-expressing CRELD1alpha assessed as induction of calcium mobilization after 60 mins by fluorometric imaging plate reader assay relative to control noradrenaline; type: cell-based; conditions: not given; in short: as §2

Point of comparison: `CC(C)c1cc(Cl)cc(CC2=NCCN2)c1`, Ratio 0.52. Against it:
- CC1(C)CCCc2c(CC3=NCCN3)cc(Cl)cc21 — lower, 0.028
- Cc1c(CC2=NCCN2)cc(Cl)cc1C(C)C — lower, 0.043
- CC(C)c1cc(Cl)cc2c1CCC2C1=NCCN1 (stereo not given) — lower, 0.08
- CC(C)c1cc(Cl)cc2c1NCCC2C1=NCCN1 (stereo not given) — lower, 0.0028
- Clc1cc(CC2=NCCN2)c2c(c1)C1(CCO2)CC1 — lower, 0.088
- CC(C)c1cc(Cl)cc2c1OCCC2C1=NCCN1 (stereo not given) — lower, 0.014
- CC(C)c1cc(Cl)cc2c1CCCC2C1=NCCN1 (stereo not given) — lower, 0.024
- Clc1cc(CC2=NCCN2)c2c(c1)C1(CCC2)CC1 — lower, 0.025
- CC1(C)CCc2c(CC3=NCCN3)cc(Cl)cc21 — lower, 0.12
- CC1CCCc2c(CC3=NCCN3)cc(Cl)cc21 (stereo not given) — lower, 0.063

Source: ChEMBL document CHEMBL3600326, “Discovery of potent α1L-adrenoceptor agonists: Design and synthesis of bicyclic derivatives” (Bioorg Med Chem Lett, 2015)
